This is a sample that favours compounds with a hit; in the whole collection about 5.1% have one here.
M1 antagonist – antagonists of rat M1 muscarinic receptor; 64,000 compounds, 3.4% hits; B-score at 10 µM; AID 628, 2007; CHO-M1 cells, Fluo-4 calcium, ACh EC80 antagonist mode; active compounds read low;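 active = calcium fluorescence response, raw or row-and-column corrected B-score, differing from the plate sample mean either way at a set confidence level, mostly lower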
M1 ag – M1 muscarinic receptor agonists, primary screen, CHO-M1 cells, Fluo-4 calcium, agonist mode; Muscarinic acetylcholine receptor M1; 64,000 compounds, 3% hits; B-score at 10 µM; AID 626, 2007; Fluo-4 calcium fluorescence; active compounds read high;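 active = fluorescence rise, raw or as B-score row- and column-corrected plate score, outside the 99.7% band of its plate's samples, either direction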
BAP1 block – inhibitors of BAP1 deubiquitinase, primary screen, biochemical, Ub-AMC fluorescence, kinetic; 72,000 compounds, 0.48% hits; Ubiquitin carboxyl-terminal hydrolase BAP1 (Homo sapiens), Q92560; calls only at 20 µM; recombinant BAP1, Ub-AMC hydrolysis fluorescence kinetic; active compounds read low;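 active = activity remaining at or below 50% of control, provided the compound also passes the data quality filters; inactive = the rest, including low values that fail the filters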;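 also: 100% = DMSO wells rate and 0% = substrate alone blank rate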
Target sequence (Q92560 whole entry, looked up): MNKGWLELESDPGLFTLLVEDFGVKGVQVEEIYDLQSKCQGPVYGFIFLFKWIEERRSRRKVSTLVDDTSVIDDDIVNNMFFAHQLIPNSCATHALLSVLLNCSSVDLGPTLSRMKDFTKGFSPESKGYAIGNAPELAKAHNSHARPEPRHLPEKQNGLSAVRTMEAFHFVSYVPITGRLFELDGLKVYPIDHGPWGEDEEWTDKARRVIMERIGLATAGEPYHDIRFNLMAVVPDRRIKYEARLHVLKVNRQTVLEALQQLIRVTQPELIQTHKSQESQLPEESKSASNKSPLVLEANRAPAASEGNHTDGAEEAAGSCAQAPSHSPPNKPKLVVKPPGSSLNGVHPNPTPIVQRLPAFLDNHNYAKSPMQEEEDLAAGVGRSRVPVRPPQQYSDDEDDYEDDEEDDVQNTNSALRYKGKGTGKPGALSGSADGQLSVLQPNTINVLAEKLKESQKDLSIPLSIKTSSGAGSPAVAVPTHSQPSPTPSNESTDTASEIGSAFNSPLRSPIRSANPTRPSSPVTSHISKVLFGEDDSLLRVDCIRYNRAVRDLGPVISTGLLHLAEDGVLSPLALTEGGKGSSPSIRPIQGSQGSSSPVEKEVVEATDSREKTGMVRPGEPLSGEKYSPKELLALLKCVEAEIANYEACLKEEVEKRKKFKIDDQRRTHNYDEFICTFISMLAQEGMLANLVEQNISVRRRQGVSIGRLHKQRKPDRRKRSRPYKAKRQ
Hsp90 inh – tumor Hsp90 inhibitors, primary screen, cell lysate, fluorescence polarization, NCI-N417 lysate | Heat shock protein HSP 90-alpha (Homo sapiens), P07900 | inhibition, % at 30 µM | Cy3B-geldanamycin FP displacement | AID 429, 2006 | 64,000 compounds, 0.35% hits;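 active = inhibition above 50%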;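 also: 0% = tracer plus lysate wells and 100% = tracer alone without lysate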
tolC growth inh – growth inhibitors of E. coli tolC mutant, primary screen, strain BW25113 ΔtolC::kan, 384-well. AID 573, 2007. growth inhibition, % at 10 µM (by protocol). 65,000 compounds, 2.2% hits. OD615;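 active = growth inhibition at or above a cutoff equal to the mean over every tested compound plus 3 SD, cut at about 60% in these data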;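 also: growth measured after 20 h incubation at 37 °C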
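Signal: optical density read at 615 nm; Assay system: E. coli ΔtolC::kan strain BW25113; Times: 20 h incubation with compound, 37 °C; Dosing: 10 µM final, single dose.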
E coli WT exp – growth inhibitors of wild-type E. coli, primary screen, strain BW25113, expanded library, OD600; OD600 absorbance; growth inhibition, % at 100 µM; 98,000 compounds, 0.15% hits;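 active = growth inhibition above about 50% at one test dose, limit read from the data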;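 also: growth measured after 20 h incubation at 37 °C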
An asterisk follows results filed as active; i = inactive; . = no result given.

SMILES	M1 antagonist	M1 ag	BAP1 block	Hsp90 inh	tolC growth inh	E coli WT exp
N#CC1=C(N)C(C#N)(C#N)[C@H](c2ccoc2)[C@H]2CN(Cc3ccccc3)CC=C12	-0.28	26*	i	-11	20	6
COc1ccc(CN(C(=O)CN2C(=O)C(C)Oc3ccccc32)C2CCCC2)c(OC)c1 (stereo not given)	-0.74	0.059	i	-4	67*	-6
CC(C)CN(CC(C)C)C(=O)c1c(NC(=O)c2ccccc2)sc2c1CCCC2	.	.	i	.	.	.
CC(C)(C)c1ccc2c(c1)C(=O)C(=O)c1cc(C(C)(C)C)ccc1-2	.	.	i	.	.	.
Cc1ccccc1C(=O)Nc1sc2c(c1C(=O)Nc1cccc3ccccc13)CCC2	.	.	i	.	.	.
CN(C)c1nc2n(c(=O)n1)C(C#N)CS2 (stereo not given)	3*	-0.059	i	-2	-4	2
Cc1c(CCC(=O)O)c(=O)oc2cc3occ(-c4ccc(F)cc4)c3cc12	0.97	-0.19	i	2	100*	-9
O=C(CC1(O)C(=O)N(C/C=C/c2ccccc2)c2ccccc21)c1ccccn1 (stereo not given)	1.9*	0.52	i	-8	33	3
O=C(CCc1nc(-c2ccccc2F)no1)Nc1ccc(Oc2ccccc2)cc1	-0.8	-0.56	i	3	81*	0
CCCn1c2ccccc2c2nc3ccccc3nc21	0.41	1.1	i	-2	69*	-10
CCc1cc2c(=O)n(Cc3ccco3)c(SCc3c(C)noc3C)nc2s1	0.21	-0.71	i	-8	65*	-28
CCc1nnc(NC(=O)c2cccc(C(=O)Nc3nnc(CC)s3)n2)s1	-0.82	3	i	-2	94*	.
COc1cccc(NC(=O)CSc2nc3c(c(-c4ccco4)c2C#N)CCCC3)c1	0.26	-2.6*	i	-5	-12	-11
C=CCn1c(SCCOC)nc2c1c(=O)[nH]c(=O)n2C	0.8	-0.18	i	-1	-16	4
CCOC(=O)c1cnc(SC2CCc3ccccc3C2=O)nc1N (stereo not given)	-0.57	0.23	i	56*	22	-9
COc1ccc(-c2nc(-c3cccc(C)c3)no2)cc1OC	-0.56	-0.92	i	0	-3	.
CC(=O)OC(C)C12CC3CC(CC(C3)C1)C2 (stereo not given)	.	.	i	.	.	.
CN(C)CCNC(=O)c1cc2c(s1)-c1ccccc1OC2	.	.	.	.	.	1
O=C1CSC(=S)N1c1cccnc1	0.23	0.014	i	-7	-11	6
O=C(NCCCc1ccccc1)c1ccccc1O	-0.31	-2	.	.	67*	26
Cc1c(C(=O)NCc2ccccc2)oc2ccc(S(=O)(=O)N3CCC4(CC3)OCCO4)cc12	-1.1	2	.	.	17	-17
COc1cccc(-c2cc(C(=O)Nc3cccnc3)no2)c1	.	.	.	.	.	-3
Clc1ccc2nc(NC3=NCN(CCN4CCOCC4)CN3)nc(-c3ccccc3)c2c1	-15*	0.8	.	2	.	.
CCCCCSc1nc(N2CCOCC2)c2c(c1C#N)CC(C)(C)OC2	-0.15	0.71	.	0	13	7
CC(C)(C)OC(=O)N1CCC[C@H]1c1nnc(SCc2ccc(Cl)cc2Cl)o1	-0.057	0.38	i	1	89*	9
SMILES	M1 antagonist	M1 ag	BAP1 block	Hsp90 inh	tolC growth inh	E coli WT exp
CC(C)CC(C(=O)Nc1ccc2c(c1)OCCO2)N1C(=O)c2ccccc2C1=O (stereo not given)	0.071	0.6	i	-1	-25	-9
CCOc1ccc(C(=O)C2CCN(CC(=O)Nc3ccccc3N3CCOCC3)CC2)cc1	0.093	0.11	i	-1	76*	-9
c1coc(CN(Cc2cccs2)Cc2nnnn2C2CCCCC2)c1	-0.74	-0.078	i	-2	95*	2
CC1CCN(C(=O)CCc2ccc(S(=O)(=O)NC(C)(C)C)cc2)CC1	.	.	.	.	.	-6
C=CCn1c(SCC(O)Cn2c3ccccc3c3ccccc32)nnc1-c1ccco1 (stereo not given)	1.3	-0.32	.	0	81*	-22
CC(C)(C)c1nnc(NC(=O)c2cccc([N+](=O)[O-])c2)s1	.	.	i	.	.	.
O=C(CSc1nnnn1C1CCCCC1)Nc1cccc(NC(=O)c2ccco2)c1	0.11	2.8	i	-1	73*	-5
NC(=O)NC(Cc1ccccc1)c1ccccc1 (stereo not given)	-0.24	2.3*	i	-1	-17	7
Cc1cccc(Cn2c(SCC(=O)Nc3ccccc3)nc3c2c(=O)[nH]c(=O)n3C)c1	-0.11	-0.68	i	-3	14	-1
Cc1ccc(-c2nnn(CC(=O)N(Cc3ccco3)C(C(=O)NC(C)(C)C)c3cccs3)n2)o1 (stereo not given)	0.082	-1.1	i	-3	74*	-5
CC1(C)CC(=O)C2=C(C1)Nc1ccccc1NC2c1ccccc1Cl (stereo not given)	.	.	i	.	.	.
COC(=O)CSC1=C(C#N)C(c2ccccc2F)CC(=O)N1 (stereo not given)	-0.045	0.77	i	-2	1	.
CCN(Cc1ccccc1)C(=O)CCc1nc(-c2ccc(C)cc2)no1	0.14	-0.19	i	-2	88*	-9
O=C(CCNS(=O)(=O)c1cccc2nsnc12)N1CCc2ccccc21	0.21	-0.37	i	-3	12	4
COCc1nnc(NC(=O)c2ccc(S(=O)(=O)N3CCCCCC3)cc2)o1	0.35	-0.4	i	-1	74*	4
CCNC(=O)Cc1ccc(NS(=O)(=O)c2ccc(F)cc2)cc1	0.15	-0.29	.	.	0	8
CCOc1cc(-c2c(C#N)c(=O)[nH]c3c2c(C)nn3-c2ccc(F)cc2)ccc1O	.	.	i	4	97*	1
Cc1ccccc1CS(=O)(=O)Cc1ccc(C(=O)NCc2cccnc2)o1	0.017	-0.22	i	-4	-7	2
COc1ccc(NS(=O)(=O)c2ccc3oc(Nc4ccc5c(c4)OCCO5)nc3c2)cc1	0.022	-0.045	i	7	79*	-11
CN(C)c1ccc(C=Nc2ccccc2)cc1	.	.	.	.	.	4
CCCCCC(=O)N1c2ccccc2NC2=C(C(=O)CC(c3cccc([N+](=O)[O-])c3)C2)C1c1ccco1 (stereo not given)	.	.	i	.	.	.
CCc1cc2c3c(c(=O)oc2cc1O)CCCC3	-0.57	-0.49	.	0	61*	2
N/C(=N\c1nc2ccccc2o1)NC(=O)c1ccccc1F	.	.	.	.	.	-4
CCn1c(=N)c(C(=O)OC)cc2c(=O)n3ccccc3nc21	0.21	4.8*	.	3	-4	.
CCCCOc1ccc(C2C3CN(C(=O)OCC)CC=C3C(C#N)=C(N)C2(C#N)C#N)cc1OC (stereo not given)	0.044	-0.63	i	-8	5	-10
CCn1c(CSc2nnc(-c3cccnc3)n2-c2ccccc2C)nc2cc(C(=O)O)ccc21	0.011	-1.3	i	145*	-18	4
COc1cc([N+](=O)[O-])cc(C=Nc2ccc(Cl)c(-c3nc4ccccc4o3)c2)c1O	.	.	i	.	.	.
Cc1ccc(NC(=O)N2CCC(c3nc4c(nnn4Cc4cccc(Cl)c4)c(=O)[nH]3)CC2)cc1	-0.0071	-0.26	i	-5	99*	-13
CC1CCN(c2ncnc3sc4c(c23)CCCC4)CC1	.	.	i	.	.	.

High-throughput results: PubChem BioAssay, several laboratories
